The source made the active and inactive calls. The calls are words filed in the database; no cut-off is given here.
What was measured:
[1] = tested on: Rattus norvegicus; assay: Antihypertensive effect in anesthetized Wistar rat assessed as change diastolic arterial pressure at 10.0 mg/kg administered through femoral vein; format: functional, Artery
In short: (§1)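 Male Wistar rats (280–320 g) under sodium pentobarbital (45 mg/kg, ip), tracheotomised. Right carotid cannulated (PE50) to a pressure transducer recording systolic, diastolic and mean arterial pressure and heart rate. Cumulative iv doses via femoral vein every 5 min: test series 0.0001–10 mg/kg, reference drugs 0.0001–1.0 mg/kg, n = 5. Change measured from pre-dose basal; ED50 taken from a fitted dose–effect model.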

[2] = tested on: Rattus norvegicus; assay: Antihypertensive effect in spontaneous hypertensive Wistar rat model assessed as maximum decrease in diastolic arterial pressure at 1.0 mg/kg, po after 80 mins; format: functional, Artery
In short: (§2)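 Conscious spontaneously hypertensive rats given a single oral dose of 1.0 mg/kg. Systolic and diastolic pressure and heart rate followed over 2.0 h. The largest fall from baseline and the time at which it occurred were recorded for each variable.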

[3] = tested on: Rattus norvegicus; assay: Antihypertensive effect in anesthetized Wistar rat; format: functional; in short: as §1
[4] = tested on: Rattus norvegicus; assay: Antihypertensive effect in anesthetized Wistar rat assessed as change mean arterial pressure at 10.0 mg/kg administered through femoral vein; format: functional, Artery; in short: as §1
[5] = tested on: Rattus norvegicus; assay: Antihypertensive effect in spontaneous hypertensive Wistar rat model assessed as maximum decrease in systolic arterial pressure at 1.0 mg/kg, po after 80 mins; format: functional, Artery; in short: as §2
[6] = tested on: Rattus norvegicus; assay: Antihypertensive effect in spontaneous hypertensive Wistar rat model assessed as maximum decrease in heart rate per min at 1.0 mg/kg, po after 80 mins; format: functional; in short: as §2
[7] = tested on: Rattus norvegicus; assay: Antihypertensive effect in anesthetized Wistar rat assessed as change systolic arterial pressure at 10.0 mg/kg administered through femoral vein; format: functional, Artery; in short: as §1
[8] = tested on: Rattus norvegicus; assay: Hypotensive effect in anesthetized Wistar rat arterial pressure model at 3.1 mg/kg administered through femoral vein; format: functional, organism-based; set-up: dose 3.1 mg/kg; conditions: Artery; in short: as §1
[9] = tested on: Rattus norvegicus; assay: Hypotensive effect in anesthetized Wistar rat arterial pressure model assessed as decrease in heart rate at 0.01 mg/kg administered through femoral vein; format: functional, organism-based; set-up: dose 0.01 mg/kg; in short: as §1
[10] = tested on: Rattus norvegicus; assay: Antihypertensive effect in spontaneous hypertensive Wistar rat model assessed as maximum decrease in diastolic arterial pressure at 1.0 mg/kg, po after 60 mins; format: functional, Artery; in short: as §2
[11] = tested on: Rattus norvegicus; assay: Hypotensive effect in anesthetized Wistar rat arterial pressure model at 1.0 mg/kg administered through femoral vein; format: functional, organism-based; set-up: dose 1 mg/kg; conditions: Artery; in short: as §1
[12] = tested on: Rattus norvegicus; assay: Hypotensive effect in anesthetized Wistar rat arterial pressure model assessed as decrease in heart rate at 0.1 mg/kg administered through femoral vein; format: functional, organism-based; set-up: dose 0.1 mg/kg; in short: as §1
[13] = tested on: Rattus norvegicus; assay: Hypotensive effect in anesthetized Wistar rat arterial pressure model at 0.1 mg/kg administered through femoral vein; format: functional, organism-based; set-up: dose 0.1 mg/kg; conditions: Artery; in short: as §1
[14] = tested on: Rattus norvegicus; assay: Antihypertensive effect in spontaneous hypertensive Wistar rat model assessed as maximum decrease in systolic arterial pressure at 1.0 mg/kg, po after 100 mins; format: functional, Artery; in short: as §2
[15] = tested on: Rattus norvegicus; assay: Antihypertensive effect in spontaneous hypertensive Wistar rat model assessed as maximum decrease in heart rate per min at 1.0 mg/kg, po after 100 mins; format: functional; in short: as §2
[16] = tested on: Rattus norvegicus; assay: Hypotensive effect in anesthetized Wistar rat arterial pressure model assessed as decrease in heart rate at 1.0 mg/kg administered through femoral vein; format: functional, organism-based; set-up: dose 1 mg/kg; in short: as §1
[17] = tested on: Rattus norvegicus; assay: Hypotensive effect in anesthetized Wistar rat arterial pressure model at 0.001 mg/kg administered through femoral vein; format: functional, organism-based; set-up: dose 0.001 mg/kg; conditions: Artery; in short: as §1
[18] = tested on: Rattus norvegicus; assay: Hypotensive effect in anesthetized Wistar rat arterial pressure model at 10.0 mg/kg administered through femoral vein; format: functional, organism-based; set-up: dose 10 mg/kg; conditions: Artery; in short: as §1
[19] = tested on: Rattus norvegicus; assay: Hypotensive effect in anesthetized Wistar rat arterial pressure model assessed as decrease in heart rate at 10.0 mg/kg administered through femoral vein; format: functional, organism-based; set-up: dose 10 mg/kg; in short: as §1
[20] = tested on: Rattus norvegicus; assay: Antihypertensive effect in spontaneous hypertensive Wistar rat model assessed as maximum decrease in heart rate per min at 1.0 mg/kg, po after 110 mins; format: functional; in short: as §2
[21] = tested on: Rattus norvegicus; assay: Antihypertensive effect in spontaneous hypertensive Wistar rat model assessed as maximum decrease in diastolic arterial pressure at 1.0 mg/kg, po after 100 mins; format: functional, Artery; in short: as §2
[22] = tested on: Rattus norvegicus; assay: Hypotensive effect in anesthetized Wistar rat arterial pressure model assessed as decrease in heart rate at 0.001 mg/kg administered through femoral vein; format: functional, organism-based; set-up: dose 0.001 mg/kg; in short: as §1
[23] = tested on: Rattus norvegicus; assay: Hypotensive effect in anesthetized Wistar rat arterial pressure model assessed as decrease in heart rate at 0.0001 mg/kg administered through femoral vein; format: functional, organism-based; set-up: dose 0.0001 mg/kg; in short: as §1
[24] = tested on: Rattus norvegicus; assay: Hypotensive effect in anesthetized Wistar rat arterial pressure model at 0.0001 mg/kg administered through femoral vein; format: functional, organism-based; set-up: dose 0.0001 mg/kg; conditions: Artery; in short: as §1
[25] = tested on: Rattus norvegicus; assay: Antihypertensive effect in spontaneous hypertensive Wistar rat model assessed as maximum decrease in diastolic arterial pressure at 1.0 mg/kg, po after 90 mins; format: functional, Artery; in short: as §2
[26] = tested on: Rattus norvegicus; assay: Antihypertensive effect in spontaneous hypertensive Wistar rat model assessed as maximum decrease in systolic arterial pressure at 1.0 mg/kg, po after 90 mins; format: functional, Artery; in short: as §2
[27] = tested on: Rattus norvegicus; assay: Hypotensive effect in anesthetized Wistar rat arterial pressure model at 0.01 mg/kg administered through femoral vein; format: functional, organism-based; set-up: dose 0.01 mg/kg; conditions: Artery; in short: as §1
[28] = tested on: Rattus norvegicus; assay: Hypotensive effect in anesthetized Wistar rat arterial pressure model assessed as decrease in heart rate at 3.1 mg/kg administered through femoral vein; format: functional, organism-based; set-up: dose 3.1 mg/kg; in short: as §1
[29] = tested on: Rattus norvegicus; assay: Antihypertensive effect in anesthetized Wistar rat assessed as reduction of mean arterial pressure at 1 mg/kg administered through femoral vein; format: functional, organism-based; set-up: dose 1 mg/kg; conditions: Artery
In short: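 Male Wistar rats (280–320 g) anesthetized with sodium pentobarbital (45 mg/kg ip), tracheotomized; right carotid artery cannulated to a pressure transducer recording systolic, diastolic and mean arterial pressure and heart rate. Compounds given IV via femoral vein as cumulative dose–effect curve (0.0001–10 mg/kg), doses every five minutes; n = 5.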

[30] = tested on: Rattus norvegicus; assay: Antihypertensive effect in spontaneous hypertensive Wistar rat model assessed as maximum decrease in heart rate per min at 1.0 mg/kg, po after 120 mins; format: functional; in short: as §2
[31] = tested on: Rattus norvegicus; assay: Antihypertensive effect in spontaneous hypertensive Wistar rat model assessed as maximum decrease in systolic arterial pressure at 1.0 mg/kg, po after 60 mins; format: functional, Artery; in short: as §2
[32] = tested on: Rattus norvegicus; assay: Antihypertensive effect in anesthetized Wistar rat assessed as reduction of diastolic arterial pressure at 1 mg/kg administered through femoral vein; format: functional, organism-based; set-up: dose 1 mg/kg; conditions: Artery; in short: as §1
[33] = tested on: Rattus norvegicus; assay: Antihypertensive effect in anesthetized Wistar rat assessed as reduction of systolic arterial pressure at 1 mg/kg administered through femoral vein; format: functional, organism-based; set-up: dose 1 mg/kg; conditions: Artery; in short: as §1
[34] = tested on: Rattus norvegicus; assay: Antihypertensive effect in spontaneous hypertensive Wistar rat model assessed as maximum decrease in systolic arterial pressure at 1.0 mg/kg, po after 50 mins; format: functional, Artery; in short: as §2
[35] = tested on: Rattus norvegicus; assay: Antihypertensive effect in spontaneous hypertensive Wistar rat model assessed as maximum decrease in heart rate per min at 1.0 mg/kg, po after 70 mins; format: functional; in short: as §2

| Compound | ED50 [3] [mg/kg] | Activity [8] | Activity [9] | Activity [10] [mmHg] | Activity [11] | Activity [12] | Activity [16] | Activity [18] | Activity [19] | Activity [28] | also measured |
| --- | --- | --- | --- | --- | --- | --- | --- | --- | --- | --- | --- |
| CCCCc1nc(Cl)c(CO)n1Cc1ccc(-c2ccccc2-c2nnn[nH]2)cc1 [LOSARTAN] | 0.0282 | – | – | – | – | – | – | – | – | – | Activity [1]: 45.64 mmHg; Activity [2]: 66.3 mmHg; Activity [4]: 41.31 mmHg; Activity [5]: 82.3 mmHg; Activity [6]: 38.37; Activity [7]: 43.62 mmHg |
| CC(C)(C)c1ccc(O)c(CN2CCSCC2)c1 | 1.04 | Active | Active | 31.8 | Active | Active | Active | Active | Active | – | Activity [13]: Active; Activity [14]: 71.5 mmHg; Activity [15]: 148 beats/min; Activity [17]: Active |
| Oc1ccc(Cl)cc1CN1CCSCC1 | 2.21 | Active | Active | – | Active | – | – | Active | – | – | Activity [20]: 72.2; Activity [21]: 46.7 mmHg; Activity [22]: Active; Activity [14]: 73.9 mmHg; Activity [23]: Active |
| CC(C)(C)c1cc(CN2CCSCC2)c(O)c(CN2CCSCC2)c1 | 0.411 | Active | – | – | Active | – | Active | Active | Active | Active | Activity [24]: Active; Activity [25]: 48.2 mmHg; Activity [13]: Active; Activity [26]: 95.8 mmHg; Activity [27]: Active; Activity [15]: 160 beats/min; Activity [17]: Active; Activity [29]: Active |
| Oc1cc(O)c(CN2CCSCC2)cc1CN1CCSCC1 | 0.363 | – | Active | 29.2 | – | Active | Active | – | Active | Active | Activity [30]: 92.5; Activity [31]: 45.6 mmHg |
| O=C(N[C@H]1CCS[C@H]2CCC[C@@H](C(=O)O)N2C1=O)[C@@H](S)Cc1ccccc1 [OMAPATRILAT] | 0.0058 | – | – | – | – | – | – | – | – | – | – |
| C[C@H](CS)C(=O)N1CCC[C@H]1C(=O)O [CAPTOPRIL] | 0.00062 | – | – | – | – | – | – | – | – | – | Activity [21]: 36.5 mmHg; Activity [32]: Active; Activity [33]: Active; Activity [34]: 42 mmHg; Activity [35]: 52.04 |
| CC(C)(c1ccc(O)c(CN2CCSCC2)c1)c1ccc(O)c(CN2CCSCC2)c1 | 1.41 | Active | Active | 12.6 | Active | Active | Active | Active | Active | Active | Activity [24]: Active; Activity [30]: 106.566; Activity [31]: 28.1 mmHg |

Reference: ChEMBL document CHEMBL1149786, “Synthesis and antihypertensive effects of new methylthiomorpholinphenol derivatives” (2008)
